Active and inactive are the calls of the source. No cut-off for these calls is given here.
Columns and labels:
[1] = test system: Mus musculus; assay: Intraperitoneal dose required for antagonism of d-amphetamine lethality in grouped mice (GAL); assay type: functional; conditions: ip
How it was run: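 Mice housed in groups received drug intraperitoneally and were scored for protection against d-amphetamine-induced lethality. There were 5 to 10 animals per dose group. The ED50 was the dose protecting 50% of mice. 95% confidence limits came from Finney's arc-sine transformation method.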

[2] = test system: Mus musculus; assay: Minimum effective dose was measured orally by antagonism of tetrabenazine-induced depression in mice(po); inact means compound is inactive.; assay type: functional, organism-based
How it was run: (§1)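 Mice given tetrabenazine to induce depression; test agent given orally to look for antagonism of that depression. The value is the minimum effective dose. Each test group held 5 to 10 animals. The protocol is the same as in the group's earlier publications.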

[3] = test system: Rattus norvegicus; assay: Estimated oral dose depressing motor activity by 50% in rats(po); assay type: functional
How it was run: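 Rats dosed orally; spontaneous motor activity recorded. The value is the estimated dose that lowers motor activity by 50%. Each test group held 5 to 10 animals. The protocol is the same as in the authors' earlier reports.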

[4] = test system: Mus musculus; assay: Oral dose required for antagonism of d-amphetamine lethality in grouped mice (GAL); assay type: functional
How it was run: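 Drug was given orally to grouped mice challenged with d-amphetamine, and survival (protection from lethality) was recorded. Each test group had 5 to 10 animals. The result is an ED50 with 95% confidence limits, calculated by the arc-sine transformation method of Finney.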

[5] = test system: Mus musculus; assay: Minimum effective dose was measured orally by antagonism of tetrabenazine-induced depression in mice(po); assay type: functional; conditions: read-out: MED; how it was run: as §1

SMILES	ED50 [1]	MED [2]	MDD50 [3]	ED50 [4]	minimal effective dose [5]
CN1CCN(C2=Nc3ccccc3Cn3cccc32)CC1	1 mg/kg	inactive	7 mg/kg	–	–
CN(C)CCCN1c2ccccc2Sc2ccc(Cl)cc21 [CHLORPROMAZINE]	0.6 mg/kg	inactive	2.4 mg/kg	–	–
c1ccc2c(c1)Cn1cccc1C(N1CCNCC1)=N2	–	–	–	4.7 mg/kg	3.1 mg/kg
CN1CCN(C2=Nc3cc(Cl)ccc3Cn3cccc32)CC1	4 mg/kg	inactive	12 mg/kg	–	–
CN1CCN(C2=Nc3cc(Cl)ccc3Nc3ccccc32)CC1 [CLOZAPINE]	2.2 mg/kg	inactive	21 mg/kg	–	–
CN1CCN(C2=Nc3ccc(Cl)cc3Cn3cccc32)CC1	16 mg/kg	inactive	50 mg/kg	–	–
CN(C)CCCN1c2ccccc2CCc2ccccc21 [IMIPRAMINE]	–	–	>50 mg/kg	–	5 mg/kg
